ChEMBL document CHEMBL3763107, “Anti-inflammatory neolignans from the roots of Magnolia officinalis” (Bioorg Med Chem, 2016)
Activity calls are given as the source filed them. The rule behind the calls is not given here.

Legend:
Type in all cases: functional, cell-based
[1] = test system: Neutrophil; assay: (§1) Antiinflammatory activity in human neutrophils assessed as inhibition of FMLP/CB-induced superoxide anion generation by measuring superoxide dismutase-inhibitable reduction of ferricytochrome c by spectrophotometric analysis
How it was run: (§2)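 Dextran/Ficoll-purified human neutrophils (6 × 10^5 cells/mL) with ferricytochrome c and 1 mM Ca2+, 2 min at 37 °C. Primed with 1 µg/mL cytochalasin B, then 100 nM FMLP. A550 monitored continuously with stirring. Superoxide taken as the SOD (100 U/mL)-inhibitable reduction using ε 21.1/mM/10 mm. IC50 from mean of n = 3.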

[2] = as §1; settings: Neutrophil; how it was run: as §2
[3] = test system: Neutrophil; assay: (§3) Antiinflammatory activity in human neutrophils assessed as inhibition of FMLP/CB-induced elastase release using MeO-Suc-Ala-Ala-Pro-Val-p-nitroanilide as substrate incubated for 5 mins by spectrophotometric analysis
How it was run: (§4)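 Neutrophils from healthy donor blood, isolated by dextran sedimentation, Ficoll gradient and hypotonic lysis, kept in Ca2+-free HBSS pH 7.4 at 4 °C. Cells at 6 × 10^5/mL with 100 µM substrate, 2 min at 37 °C, then drug or 0.1% DMSO vehicle for 5 min. Activated with 100 nM FMLP + 0.5 µg/mL CB. A405 followed continuously; % of drug-free activated control; IC50 from mean of n = 3.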

[4] = as §3; settings: Neutrophil; how it was run: as §4
[5] = test system: Neutrophil; assay: Induction of ferricytochrome c reduction in human neutrophils by spectrophotometric analysis
[6] = test system: Neutrophil; assay: Induction of superoxide anion generation in human neutrophils by spectrophotometric analysis
[7] = test system: Neutrophil; assay: Induction of FMLP/CB-mediated superoxide anion generation in human neutrophils by measuring superoxide dismutase-inhibitable reduction of ferricytochrome c by spectrophotometric analysis

IC50 [2] [µM] | IC50 [4] [µM] | SMILES | inhibition [1] | inhibition [3] | Activity [5] | Activity [6] | Activity [7]
14.3 | 8.18 | C=CCc1ccc(O)c(-c2ccc(OC)c(CC=C)c2)c1 [METHYLHONOKIOL] | Dose-dependent effect | Dose-dependent effect | – | – | –
5.48 | 3.39 | C=CCc1ccc(O)c(-c2cc(CC=C)cc(OC)c2O)c1 | Dose-dependent effect | Dose-dependent effect | – | – | –
– | 3.3 | C=CCc1ccc(Oc2cc(CC=C)cc(O)c2O)cc1 [OBOVATOR] | – | Dose-dependent effect | Active | – | –
8.16 | 3.56 | C=CCc1ccc(O)c(-c2cc(CC=C)cc([C@H]3C[C@](C)(O)CC[C@@H]3C(C)C)c2O)c1 | Dose-dependent effect | Dose-dependent effect | – | – | –
– | 0.63 | C=CCc1ccc(O)c(-c2cc(CC=C)cc(C=O)c2O)c1 | – | Dose-dependent effect | – | Active | –
15.1 | 10.7 | C=CCc1ccc(O)c(-c2cc(CC=C)cc([C@@H]3[C@@H](C(C)C)CC[C@@](C)(O)[C@@H]3O)c2O)c1 | Dose-dependent effect | Dose-dependent effect | – | – | –
3.54 | 3.67 | C=CCc1ccc(Oc2cc(CC=C)c3c(c2O)O[C@@]2(C)CC[C@@H](C(C)C)[C@@H]3C2)cc1 | Dose-dependent effect | Dose-dependent effect | – | – | –
10.8 | 14.8 | C=CCc1ccc(O)c(-c2cc(CC=C)cc([C@@H]3C=C(C)CC[C@H]3C(C)C)c2O)c1 | Dose-dependent effect | Dose-dependent effect | – | – | –
7.89 | 18.2 | C=CCc1ccc(O)c(-c2ccc(O)c(OC)c2)c1 | Dose-dependent effect | Dose-dependent effect | – | – | –
4.17 | 2.59 | C=CCc1ccc(O)c(-c2cc(CC=C)cc3c2O[C@@H]2[C@H]3[C@@H](C(C)C)CC[C@@]2(C)O)c1 | Dose-dependent effect | Dose-dependent effect | – | – | –
3.2 | 2 | CNC(=O)c1cc(Oc2ccc(NC(=O)Nc3ccc(Cl)c(C(F)(F)F)c3)cc2)ccn1 [SORAFENIB] | – | – | – | – | –
19.3 | 3.81 | C=CCc1ccc(O)c(-c2ccc(O[C@@H]3CCc4cc(CC=C)cc(-c5cc(CC=C)ccc5O)c4O3)cc2O)c1 | Dose-dependent effect | Dose-dependent effect | – | – | –
– | 2.25 | C=CCc1ccc(O)c(-c2cc(O[C@H]3CCc4cc(CC=C)cc(-c5cc(CC=C)ccc5O)c4O3)ccc2O)c1 | – | Dose-dependent effect | – | – | Active
4.21 | 2.16 | C=CCc1ccc(O)c(-c2cc(CC=C)cc([C@H]3C[C@@](C)(O)CC[C@@H]3C(C)C)c2O)c1 | Dose-dependent effect | Dose-dependent effect | – | – | –
